# Compound activity from PubChem BioAssay.
# This is a sample that favours compounds with a hit; in the whole collection about 1.7% have one here.
# STEP inh = inhibitors of human striatal-enriched phosphatase STEP | AID 588621 | inhibition, % at 20 µM | recombinant STEP, OMFP fluorogenic substrate, fluorescence | 360,000 compounds, 0.25% hits;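 active = inhibition at 20 µM, scaled per plate between control wells, above about 37%, limit read from the data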;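 note: 0% = DMSO with enzyme and substrate and 100% = substrate only without enzyme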
#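 Measure: Control-normalized % inhibition with plate pattern correction | Test system: STEP phosphatase, cell-free reaction | Medium: pH 6.0 Bis-Tris with DTT and Tween 20 | Technique: Fluorescence, 480/540 nm | Times: Reaction 20 min, ambient temperature | Doses: Single compound dose of 20 µM, 1% DMSO final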
# DNMT1 block = inhibitors of human DNMT1; 360,000 compounds, 0.83% hits; DNMT1 molecular beacon, Hinp1I cleavage, fluorescence; P26358; AID 588458; inhibition (reported as % activation of signal), % at 10 µM; in the data active = inhibition above about 50%
# Scp-1 inhibitor = inhibitors of human Scp-1 phosphatase | Q9GZU7 | Recombinant Scp1, phosphopeptide, malachite green phosphate absorbance | inhibition, % at 20 µM | 340,000 compounds, 0.88% hits;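 active = inhibition above about 50% at 20 µM, limit read from the data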;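 note: plate controls were DMSO wells with enzyme for no effect and wells lacking enzyme for full effect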
#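 Test system – truncated SCP-1 phosphatase (76-261aa) · Reagent – Phosphorylated 17-residue peptide substrate · Incubation – 45 min room-temperature reaction, 5 min colour, 30 min stabiliser · Detection – colorimetric phosphate reagent with accelerator and stabiliser, absorbance at 630 nm · Measure – % inhibition at 20 µM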
# SUMO1 PPI mod = alters human SUMO1 binding to SIM partners | inhibition, % at 20 µM | AID 602429 | SUMO1 binding to a labelled peptide, TR-FRET, 1 h | 360,000 compounds, 0.33% hits; in the data active = inhibition above about 37%
# LMPTP block = LMPTP (human) inhibition; P24666; recombinant LMPTP-A, OMFP fluorogenic substrate, fluorescence intensity; inhibition, % at 20 µM; 360,000 compounds, 0.22% hits; AID 651560;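 active = compounds that cut the enzyme signal by at least half of the control window in the single-dose screen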;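 note: plate controls were DMSO wells with enzyme plus substrate for no effect and substrate without enzyme for full effect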
#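 Test system – LMPTP-A phosphatase enzyme · Quantity – 0.625 nM LMPTP-A final · Reagent – OMFP substrate, 400 µM final · Dosing – one test concentration per compound, 20 µM, with 3% DMSO overall · Timing – 50 min enzyme reaction at room temperature, protected from light · Detection – fluorescence intensity · Controls – substrate-only low control, DMSO enzyme-plus-substrate high control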
# Scp-1 conf = Scp-1 (human) inhibition, single-dose confirmed. shares compounds with Scp-1 inhibitor. recombinant SCP-1 catalytic domain, phosphate release, malachite green absorbance. inhibition, % at 20 µM. 2,500 compounds, 61% hits. AID 540281;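 note: plate controls were DMSO with enzyme for no effect and buffer wells lacking enzyme for full effect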
# MG interference = counter-screen for Scp-1 inhibitors: colorimetric interference; Colorimetric interference counterscreen, malachite green absorbance 630 nm; shares compounds with Scp-1 inhibitor; 2,500 tested, under 10 active; apparent inhibition (interference), % at 20 µM;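 note: compounds added after enzyme reaction finished so only phosphate colour detection is probed; plate controls were DMSO wells with completed Scp-1 reaction for no effect and substrate wells lacking enzyme for full effect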
# Scp-1 Tm shift = Scp-1 (human) binding by thermal shift | 1,500 compounds, 25% hits | Recombinant SCP1, Sypro Orange thermal shift Tm | shares compounds with Scp-1 inhibitor | thermal shift relative to vanadate control, % at 40 µM;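 active = substances whose mean melting-temperature shift, as a percentage of the reference inhibitor's shift, reaches about 5.3%, limit read from the data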;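 note: 0% = Tm of DMSO wells and 100% = Tm with sodium orthovanadate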
# An asterisk follows results filed as active; . = no result given.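 Rule for the calls, unless noted: active = inhibition of at least 30% at 20 µM; inactive = the rest.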
SMILES,STEP inh,DNMT1 block,Scp-1 inhibitor,SUMO1 PPI mod,LMPTP block,Scp-1 conf,MG interference,Scp-1 Tm shift
CCCCNC(=O)COC(=O)c1c2c(nc3ccccc13)CCC2,8,44,62*,2,4,46*,-7,8.4*
CCc1ccccc1Nc1nc(N)nc(COC(=O)C2CCN(C(=O)c3ccc(F)cc3)CC2)n1,5,-2,-9,0,0,.,.,.
C=CCC[C@H](CCCCC)OC(=O)/C=C/[C@@H](O)[C@H](O)C[C@@H](O)CC=C,.,.,.,1,-1,.,.,.
Cc1cccc(NC(=O)COc2ccc(/C=C\c3[nH]c(=O)[nH]c(=O)c3[N+](=O)[O-])cc2)c1,21,13,79*,20,55*,74*,-14,5.5*
CCN(CC(=O)NCCN1CCOCC1)S(=O)(=O)c1ccc(F)cc1,0,4,-1,5,0,.,.,.
C=CC#CC1(O)CC(C)[N+](C)(C)CC1C (centres undefined),-1,5,104*,2,-3,78*,-15,-26
Clc1nc(Cl)nc(-c2cn(-c3ccccc3)c3ccccc23)n1,.,.,91*,.,.,72*,-15,-25
O=C(NCCN1CCC(n2c(=O)[nH]c3ccccc32)CC1)c1cccs1,.,.,.,-1,4,.,.,.
CCCc1ccc(C(=O)NNC(=O)c2ccc(Cl)cc2)cc1,4,12,94*,3,25,74*,-15,-3
O=C(c1ccc(CSc2nc3ccncc3[nH]2)cc1)N1CCCCC1,-1,-5,-13,6,13,.,.,.
O=C(CSc1nnc(CNC(=O)c2c(F)cccc2F)o1)NCc1ccco1,2,10,68*,6,2,33*,3,-22
Cc1ccc(C)c(N2N=C(C(=O)N(CC(C)C)c3c(N)n(Cc4ccccc4)c(=O)[nH]c3=O)CCC2=O)c1,0,4,-2,-1,0,.,.,.
Nc1nccc(SCc2ccc(Cl)cc2Cl)n1,-2,-9,-2,4,0,.,.,.
Cc1ccc(C(=O)N2N=C(c3cccc(NS(C)(=O)=O)c3)CC2c2cccs2)cc1 (centres undefined),-3,-1,-10,-8,4,.,.,.
Cc1ccc(C)c(OCCn2ccnc2)c1,-3,2,59*,6,0,39*,-11,-14
NC(=O)c1nnsc1-c1ccco1,-6,-1,-2,-20,0,.,.,.
CC(C)NC(=O)C1(C)CN(S(C)(=O)=O)CC(=O)N1CCc1ccccc1 (centres undefined),.,.,.,-7,0,.,.,.
COc1cccc(/C=C2/NC(=O)N(CC(=O)Nc3ccc(C)cc3)C2=O)c1OCc1cccc(C(=O)O)c1,11,1,79*,-31,2,72*,-20,-1
N#Cc1cccc(NC(=O)CSc2sc3c(O)cc(=O)[nH]c3c2C#N)c1,13,46,50*,24,70*,22,-4,.
COc1ccc(N2CC(C(=O)Nc3ccc(S(=O)(=O)N4CCCC4)cc3)CC2=O)cc1 (centres undefined),-1,-5,54*,1,0,-23,-20,.
Cc1cc(C)cc(C(=O)N(NC(=O)Nc2ccc(Cl)cc2)C(C)(C)C)c1,0,-6,-6,0,1,.,.,.
